Active and inactive are the calls of the source. The calls are words filed in the database; no cut-off is given here.
Legend:
[1] = target: T1, Tyrosine-protein phosphatase non-receptor type 1 (Homo sapiens, UniProt P18031); test: Competitive inhibition of GST-tagged human recombinant PTP1B expressed in Escherichia coli TB1 using p-nitrophenylphosphate as substrate by Line-Weaver Burk plot
T1 sequence (P18031 whole entry): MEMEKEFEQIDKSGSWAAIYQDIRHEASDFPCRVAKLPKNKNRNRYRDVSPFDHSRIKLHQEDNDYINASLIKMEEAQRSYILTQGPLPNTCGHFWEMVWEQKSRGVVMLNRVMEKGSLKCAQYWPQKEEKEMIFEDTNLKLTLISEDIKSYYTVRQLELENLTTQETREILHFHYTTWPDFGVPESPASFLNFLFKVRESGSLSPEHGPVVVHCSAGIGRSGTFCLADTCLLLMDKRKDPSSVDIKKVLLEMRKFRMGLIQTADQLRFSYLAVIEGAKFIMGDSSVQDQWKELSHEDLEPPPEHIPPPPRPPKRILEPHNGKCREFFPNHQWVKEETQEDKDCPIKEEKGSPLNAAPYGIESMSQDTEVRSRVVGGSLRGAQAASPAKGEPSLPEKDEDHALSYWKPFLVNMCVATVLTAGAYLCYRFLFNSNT
Summary of the method: (§1)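 Human enzymes were expressed in E. coli TB1 as GST fusions and purified on glutathione-Sepharose. GST was removed by thrombin (3 h, 37 °C), followed by gel filtration. Assays ran at 37 °C in pH 7.0 buffer (0.075 M β,β-dimethylglutarate, 1 mM EDTA, 5 mM DTT) with p-nitrophenylphosphate, read at 400 nm. Initial rates were measured in triplicate at differing substrate and inhibitor levels, and apparent Km was plotted against inhibitor concentration to give Ki.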

[2] = target: T2, Low molecular weight phosphotyrosine protein phosphatase (Homo sapiens, UniProt P24666); test: Competitive inhibition of GST-tagged human recombinant LMW-PTP IF1 expressed in Escherichia coli TB1 using p-nitrophenylphosphate as substrate by Line-Weaver Burk plot; summary of the method: as §1
T2 sequence (P24666 whole entry): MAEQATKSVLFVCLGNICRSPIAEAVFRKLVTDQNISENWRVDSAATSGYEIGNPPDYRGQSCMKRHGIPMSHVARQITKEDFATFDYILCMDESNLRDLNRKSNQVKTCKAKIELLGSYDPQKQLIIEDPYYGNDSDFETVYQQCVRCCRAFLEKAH

[3] = target: T2, Low molecular weight phosphotyrosine protein phosphatase; test: Competitive inhibition of GST-tagged human recombinant LMW-PTP IF2 expressed in Escherichia coli TB1 using p-nitrophenylphosphate as substrate by Line-Weaver Burk plot; summary of the method: as §1
[4] = target: T3, Tyrosine-protein phosphatase non-receptor type 2 (Homo sapiens, UniProt P17706); test: Competitive inhibition of human recombinant TCPTP using p-nitrophenylphosphate as substrate by Line-Weaver Burk plot
T3 sequence (P17706 whole entry): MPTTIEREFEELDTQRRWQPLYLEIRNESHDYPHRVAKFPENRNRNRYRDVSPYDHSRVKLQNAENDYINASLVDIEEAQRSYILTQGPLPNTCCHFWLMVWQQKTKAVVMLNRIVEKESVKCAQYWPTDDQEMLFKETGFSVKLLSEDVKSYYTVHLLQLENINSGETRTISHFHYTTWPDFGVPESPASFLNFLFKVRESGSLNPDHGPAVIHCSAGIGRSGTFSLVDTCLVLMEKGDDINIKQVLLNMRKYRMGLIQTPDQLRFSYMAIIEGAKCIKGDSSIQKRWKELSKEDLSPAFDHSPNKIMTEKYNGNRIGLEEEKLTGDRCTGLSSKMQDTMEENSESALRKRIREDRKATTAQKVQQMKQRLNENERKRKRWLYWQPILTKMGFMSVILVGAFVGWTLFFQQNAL

Homo sapiens [5] = species: Homo sapiens; test: Selectivity ratio of IC50 for human recombinant LMW-PTP IF2 to IC50 for human recombinant LMW-PTP IF1
Summary of the method: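 Recombinant human LMW-PTP IF1 and IF2 (GST cleaved off) were assayed at 37 °C in pH 7.0 β,β-dimethylglutarate/EDTA/DTT buffer. Fixed p-nitrophenylphosphate equal to each isoform's Km was used, with p-nitrophenolate read at 400 nm. IC50 came from fitting vi/v0 against inhibitor concentration to a four-parameter equation. The ratio is IF2 IC50 over IF1 IC50.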

Homo sapiens [6] = species: Homo sapiens; test: Selectivity ratio of IC50 for human recombinant TCPTP to IC50 for human recombinant PTP1B
Summary of the method: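 IC50 values were from initial p-nitrophenylphosphate hydrolysis (400 nm) in pH 7.0 β,β-dimethylglutarate/EDTA/DTT buffer, fitted to a four-parameter equation. PTP1B (recombinant human, GST cleaved) was assayed at 37 °C with substrate at its Km. Commercial recombinant TC-PTP (0.02 µg) was assayed with 2.8 mM p-nitrophenylphosphate, stopped with KOH. The ratio is TC-PTP IC50 over PTP1B IC50.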

C2C12 = test: Cytotoxicity against mouse C2C12 cells at 25 uM after 2 hrs by MTT assay; format: cell-based; conditions: c2c12, 2 h
Summary of the method: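 C2C12 myoblasts were differentiated 4 days in DMEM/2% horse serum, then serum-starved 20 h. Compounds at 25 µM final (DMSO vehicle) were given for 2 h. MTT was added at 0.5 mg/ml final, 37 °C for 2 h. Cells were lysed in DMSO and formazan read at 570 nm, expressed as % of DMSO control, mean ± SE of three replicates.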

[7] = target: T4, Tyrosine-protein phosphatase non-receptor type 1 (Mus musculus) (UniProt P35821); test: Inhibition of PTP1B in mouse C2C12 cells assessed as increase in insulin receptor beta tyrosine phosphorylation at 25 uM; format: cell-based
T4 sequence (whole entry): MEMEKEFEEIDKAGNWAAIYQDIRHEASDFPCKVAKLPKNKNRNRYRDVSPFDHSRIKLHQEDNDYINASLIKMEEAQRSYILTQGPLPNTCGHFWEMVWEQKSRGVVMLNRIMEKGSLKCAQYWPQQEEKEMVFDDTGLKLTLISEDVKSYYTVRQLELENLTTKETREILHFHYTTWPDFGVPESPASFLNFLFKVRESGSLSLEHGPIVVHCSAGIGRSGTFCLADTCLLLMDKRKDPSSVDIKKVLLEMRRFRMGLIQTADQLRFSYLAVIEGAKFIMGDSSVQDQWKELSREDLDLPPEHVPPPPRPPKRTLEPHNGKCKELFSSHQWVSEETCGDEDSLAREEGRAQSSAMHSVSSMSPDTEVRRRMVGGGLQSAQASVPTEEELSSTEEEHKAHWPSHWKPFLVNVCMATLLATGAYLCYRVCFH
Summary of the method: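 Differentiated, 20 h serum-starved C2C12 myotubes were exposed to 25 µM compound (1.2% DMSO) for 90 min at 37 °C. Insulin 10 nM for 30 min served as positive control. Lysates in SDS sample buffer were run on SDS-PAGE and western blotted for phospho-IRβ, normalized to actin, in at least three experiments.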

[8] = target: T4, Tyrosine-protein phosphatase non-receptor type 1 (Mus musculus); test: Inhibition of PTP1B in mouse C2C12 cells assessed as increase in intracellular 2-deoxyglucose uptake using [3H]glucose as substrate at 25 uM after 90 mins by scintillation counting; format: cell-based
Summary of the method: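 C2C12 myotubes were differentiated and serum-starved 20 h, then treated 90 min with 25 µM compound (1.2% DMSO). Insulin 10 nM for 30 min was the positive control. 0.1 µCi 2-deoxy-D-[3H]glucose in Ringer–Hepes was taken up 15 min at 37 °C. Cells were washed with cold PBS, lysed in 0.2 M NaOH and counted by scintillation, normalized to protein. Mean ± SE of three replicates.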

Row | SMILES | IC50 [1] | IC50 [2] | IC50 [3] | IC50 [4] | Ratio IC50 (Homo sapiens [5]) | Ratio IC50 (Homo sapiens [6]) | inhibition [7] | inhibition [8] | Ki [1] | Activity (C2C12)
1 | O=C(O)c1ccc(CN2C(=O)/C(=C/c3cccc(OCc4ccccc4)c3)S/C2=N\c2ccc(C(F)(F)F)cc2)cc1 | 5.6 µM | 12 µM | > 150 µM | > 100 µM | > 3 | > 2 | Active | Active | – | Non-toxic
2 | COc1ccc(/N=C2\S/C(=C\c3cccc(OCc4ccccc4)c3)C(=O)N2Cc2ccc(C(=O)O)cc2)cc1 | 5.1 µM | 9.6 µM | 17.5 µM | 11.6 µM | > 3 | > 2 | Active | inactive | – | Non-toxic
3 | O=C(O)c1ccc(CN2C(=O)/C(=C/c3cccc(Oc4ccccc4)c3)S/C2=N\c2ccc(C(F)(F)F)cc2)cc1 | 10.4 µM | 13.7 µM | > 150 µM | 20.6 µM | > 3 | 2 | – | Active | – | Non-toxic
4 | COc1ccc(/N=C2\S/C(=C\c3ccc4ccccc4c3)C(=O)N2Cc2ccc(C(=O)O)cc2)cc1 | 9 µM | 11.6 µM | 11.7 µM | 27 µM | – | > 2 | – | – | – | Non-toxic
5 | COc1ccc(/N=C2\S/C(=C\c3cccc(Oc4ccccc4)c3)C(=O)N2Cc2ccc(C(=O)O)cc2)cc1 | 10.9 µM | 12 µM | 21.8 µM | 20.5 µM | > 3 | > 2 | Active | inactive | – | Non-toxic
6 | O=C(O)c1ccc(CN2C(=O)/C(=C/c3ccc(OCc4ccccc4)cc3)S/C2=N\c2ccc(C(F)(F)F)cc2)cc1 | 1.4 µM | 4 µM | 25.4 µM | 2.2 µM | > 3 | > 2 | Active | Active | 1.2 µM | Non-toxic

Continued by falling IC50 [1], values first:

Row | IC50 [1] | IC50 [2] | IC50 [3] | IC50 [4] | Ratio IC50 (Homo sapiens [5]) | Ratio IC50 (Homo sapiens [6]) | inhibition [7] | inhibition [8] | Ki [1] | SMILES | Activity (C2C12)
7 | 3 µM | 6.4 µM | 9.1 µM | 9.5 µM | 1.4 | > 2 | inactive | inactive | – | COc1ccc(/N=C2\S/C(=C\c3ccc(OCc4ccccc4)cc3)C(=O)N2Cc2ccc(C(=O)O)cc2)cc1 | Non-toxic
8 | 2.5 µM | 11.2 µM | 18 µM | 7.1 µM | – | > 2 | Active | inactive | – | COc1ccc(/N=C2\S/C(=C\c3ccc(Oc4ccccc4)cc3)C(=O)N2Cc2ccc(C(=O)O)cc2)cc1 | Non-toxic
9 | 2.4 µM | 5.8 µM | 15.2 µM | 20.2 µM | > 3 | > 2 | Active | Active | – | O=C(O)c1ccc(CN2C(=O)/C(=C/c3ccc4ccccc4c3)S/C2=N\c2ccc(C(F)(F)F)cc2)cc1 | Non-toxic
10 | 2.2 µM | 7.3 µM | 33.2 µM | 15.6 µM | > 3 | 7.1 | – | – | – | O=C(O)c1ccc(CN2C(=O)/C(=C/c3ccc(Oc4ccccc4)cc3)S/C2=N\c2ccc(C(F)(F)F)cc2)cc1 | Non-toxic

From ChEMBL document CHEMBL2010756, “New 4-[(5-arylidene-2-arylimino-4-oxo-3-thiazolidinyl)methyl]benzoic acids active as protein tyrosine phosphatase inhibitors endowed with insulinomimetic effect on mouse C2C12 skeletal muscle cells” (Eur J Med Chem, 2012)
